Assay results taken from ChEMBL document CHEMBL2413020 (Bioorg Med Chem, 2013).
Calls of active or inactive are those of the source. The rule behind the calls is not given here.

How the values were obtained:
[1] = test system: Rattus norvegicus; assay: Antiinflammatory activity in Wistar albino rat assessed as inhibition of carrageenan-induced paw edema at 50 mg/kg, po administered 30 mins prior to carrageenan challenge measured at 2 hrs by plethysmometric analysis relative to control; assay type: functional
In short: (§1)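 Groups of six male Wistar albino rats (200–250 g), fasted 12 h before and during the test. Agents given orally at 50 mg/kg; vehicle controls received tween 80 (95:5). After 30 min, 0.1 mL of 1% w/v carrageenan in saline injected subplantar into the left hind paw. Paw volume by plethysmometer at 0 h (within 30 s) and at 1, 2, 3 and 4 h. % edema inhibition from (Vt−V0) vs control; mean SEM, ANOVA.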

[2] = test system: Rattus norvegicus; assay: Antiinflammatory activity in Wistar albino rat assessed as inhibition of carrageenan-induced paw edema at 50 mg/kg, po administered 30 mins prior to carrageenan challenge measured at 1 hr by plethysmometric analysis relative to control; assay type: functional; in short: as §1
[3] = target: T1, Prostaglandin G/H synthase 1 (Ovis aries) (UniProt P05979); assay: Inhibition of ovine COX1 using arachidonic acid as substrate assessed as production of PGF2alpha at 30 uM preincubated for 10 mins followed by substrate addition measured after 2 mins by EIA in presence of stannous chloride relative to control
T1 sequence (whole entry): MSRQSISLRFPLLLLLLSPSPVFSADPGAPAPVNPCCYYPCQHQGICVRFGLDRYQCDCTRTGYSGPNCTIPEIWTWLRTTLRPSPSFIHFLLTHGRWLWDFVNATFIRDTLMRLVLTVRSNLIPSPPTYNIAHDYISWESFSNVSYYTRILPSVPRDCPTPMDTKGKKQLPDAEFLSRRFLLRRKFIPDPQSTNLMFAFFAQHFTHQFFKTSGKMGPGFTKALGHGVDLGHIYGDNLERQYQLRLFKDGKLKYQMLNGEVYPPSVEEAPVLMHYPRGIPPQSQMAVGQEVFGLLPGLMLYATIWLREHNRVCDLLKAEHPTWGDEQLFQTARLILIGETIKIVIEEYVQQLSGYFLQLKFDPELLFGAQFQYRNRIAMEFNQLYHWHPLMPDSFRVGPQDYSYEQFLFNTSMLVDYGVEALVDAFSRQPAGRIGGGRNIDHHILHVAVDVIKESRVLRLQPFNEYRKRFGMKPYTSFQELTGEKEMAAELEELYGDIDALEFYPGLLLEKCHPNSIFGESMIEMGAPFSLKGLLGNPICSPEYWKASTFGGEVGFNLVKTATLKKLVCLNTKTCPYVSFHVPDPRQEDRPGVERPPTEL

[4] = test system: Rattus norvegicus; assay: Antiinflammatory activity in Wistar albino rat assessed as inhibition of carrageenan-induced paw edema at 50 mg/kg, po administered 30 mins prior to carrageenan challenge measured at 4 hrs by plethysmometric analysis relative to control; assay type: functional; in short: as §1
[5] = test system: Rattus norvegicus; assay: Antiinflammatory activity in Wistar albino rat assessed as inhibition of carrageenan-induced paw edema at 50 mg/kg, po administered 30 mins prior to carrageenan challenge measured at 3 hrs by plethysmometric analysis relative to control; assay type: functional; in short: as §1
[6] = target: T2, Prostaglandin G/H synthase 1 (Ovis aries, UniProt P05979); assay: Inhibition of ovine COX1 using arachidonic acid as substrate assessed as production of PGF2alpha preincubated for 10 mins followed by substrate addition measured after 2 mins by EIA in presence of stannous chloride
T2 sequence (P05979 whole entry): T1 sequence (whole entry)
In short: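 Kit-based EIA in 0.1 M Tris-HCl pH 8 with 2 mM phenol. Enzyme and compound preincubated 10 min at 37 °C; arachidonic acid started a 2 min reaction, stopped with 1 M HCl, then stannous chloride 5 min at room temperature. EIA plate incubated 18 h, Ellman's reagent, read at 410 nm.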

[7] = test system: Rattus norvegicus; assay: Antiinflammatory activity in Wistar albino rat assessed as inhibition of carrageenan-induced paw edema at 50 mg/kg, ip administered 30 mins prior to carrageenan challenge measured at 4 hrs by plethysmometric analysis relative to control; assay type: functional; details: route intraperitoneal
In short: (§2)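 Male Wistar albino rats (200–250 g), food withdrawn 12 h before and during the test, in groups of six. Reference drug given ip; controls received tween 80 (95:5). At 30 min, 0.1 mL of 1% w/v carrageenan in saline injected subplantar into the left hind paw. Plethysmometer paw volume read within 30 s, then at 1–4 h. % inhibition vs control (Vt−V0); mean SEM, ANOVA.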

[8] = test system: Rattus norvegicus; assay: Antiinflammatory activity in Wistar albino rat assessed as inhibition of carrageenan-induced paw edema at 50 mg/kg, ip administered 30 mins prior to carrageenan challenge measured at 1 hr by plethysmometric analysis relative to control; assay type: functional; details: route intraperitoneal; in short: as §2
[9] = test system: Rattus norvegicus; assay: Antiinflammatory activity in Wistar albino rat assessed as inhibition of carrageenan-induced paw edema at 50 mg/kg, ip administered 30 mins prior to carrageenan challenge measured at 3 hrs by plethysmometric analysis relative to control; assay type: functional; details: route intraperitoneal; in short: as §2
[10] = test system: Rattus norvegicus; assay: Antiinflammatory activity in Wistar albino rat assessed as inhibition of carrageenan-induced paw edema at 50 mg/kg, ip administered 30 mins prior to carrageenan challenge measured at 2 hrs by plethysmometric analysis relative to control; assay type: functional; details: route intraperitoneal; in short: as §2

`N#Cc1ccc(-n2nc(C(F)(F)F)cc2-c2ccc(F)cc2)cc1` was tested, and the inhibition in vivo at 50 mg/kg [1] was 81.1%, the inhibition in vivo at 50 mg/kg [2] was 79.8% and the inhibition [3] was “inactive”. It also gave an inhibition in vivo at 50 mg/kg [4] of 90.4% and an inhibition in vivo at 50 mg/kg [5] of 84.4%.

`COc1ccc(-c2cc(C(F)(F)F)nn2-c2ccc(C(N)=S)cc2)cc1` gave an inhibition in vivo at 50 mg/kg [1] of 77.9%, an inhibition in vivo at 50 mg/kg [2] of 78.8% and an inhibition in vivo at 50 mg/kg [4] of 52.9%. It also gave an inhibition in vivo at 50 mg/kg [5] of 65.9%.

`N#Cc1ccc(-n2nc(C(F)(F)F)cc2-c2ccccc2)cc1` was tested, and the inhibition in vivo at 50 mg/kg [1] was 81.1%, the inhibition in vivo at 50 mg/kg [2] was 91.9% and the inhibition [3] was 97%. It also gave an IC50 [6] of 1.11 µM, an inhibition in vivo at 50 mg/kg [4] of 91% and an inhibition in vivo at 50 mg/kg [5] of 84.4%.

In the case of `NC(=S)c1ccc(-n2nc(C(F)(F)F)cc2-c2ccco2)cc1`, the inhibition in vivo at 50 mg/kg [1] is reported as 77.4%, the inhibition in vivo at 50 mg/kg [2] is reported as 82.8% and the inhibition [3] is reported as 20.1%. It also gave an IC50 [6] of over 30 µM, an inhibition in vivo at 50 mg/kg [4] of 59.8% and an inhibition in vivo at 50 mg/kg [5] of 58.4%.

`NC(=S)c1ccc(-n2nc(C(F)(F)F)cc2-c2ccc(Br)cc2)cc1` gave an inhibition in vivo at 50 mg/kg [1] of 84.9%, an inhibition in vivo at 50 mg/kg [2] of 54.5% and an inhibition [3] of 86.1%. For the same molecule, the IC50 [6] was 2.35 µM, the inhibition in vivo at 50 mg/kg [4] was 60.3% and the inhibition in vivo at 50 mg/kg [5] was 72.8%.

In the case of `N#Cc1ccc(-n2nc(C(F)(F)F)cc2-c2cccs2)cc1`, the inhibition in vivo at 50 mg/kg [1] is reported as 71.4%, the inhibition in vivo at 50 mg/kg [2] is reported as 81.8% and the inhibition [3] is reported as “inactive”. It also gave an inhibition in vivo at 50 mg/kg [4] of 55.9% and an inhibition in vivo at 50 mg/kg [5] of 57.8%.

Molecule `NC(=S)c1ccc(-n2nc(C(F)(F)F)cc2-c2ccccc2)cc1` has an inhibition in vivo at 50 mg/kg [1] of 74.9%, an inhibition in vivo at 50 mg/kg [2] of 82.8% and an inhibition [3] of 97.9%. The IC50 [6] was 1.42 µM, the inhibition in vivo at 50 mg/kg [4] was 50% and the inhibition in vivo at 50 mg/kg [5] was 49.7%.

`COc1ccc(-c2cc(C(F)(F)F)nn2-c2ccc(C#N)cc2)cc1` showed an inhibition in vivo at 50 mg/kg [1] of 85.2%, an inhibition in vivo at 50 mg/kg [2] of 44.4% and an inhibition in vivo at 50 mg/kg [4] of 54.8%. For the same molecule, the inhibition in vivo at 50 mg/kg [5] was 69.9%.

With `N#Cc1ccc(-n2nc(C(F)(F)F)cc2-c2ccc3ccccc3c2)cc1` the inhibition in vivo at 50 mg/kg [1] was 67.8%, the inhibition in vivo at 50 mg/kg [2] was 84.8% and the inhibition [3] was 20.7%. It also gave an inhibition in vivo at 50 mg/kg [4] of 48% and an inhibition in vivo at 50 mg/kg [5] of 59.5%.

`Cc1ccc(-c2cc(C(F)(F)F)nn2-c2ccc(C(N)=S)cc2)cc1` was tested, and the inhibition in vivo at 50 mg/kg [1] was 79.4%, the inhibition in vivo at 50 mg/kg [2] was 73.7% and the inhibition [3] was 44.3%. The IC50 [6] was over 30 µM, the inhibition in vivo at 50 mg/kg [4] was 51.7% and the inhibition in vivo at 50 mg/kg [5] was 60.1%.

For `N#Cc1ccc(-n2nc(C(F)(F)F)cc2-c2ccco2)cc1`, the inhibition in vivo at 50 mg/kg [1] was 79.1%, the inhibition in vivo at 50 mg/kg [2] was 79.8% and the inhibition [3] was “inactive”. It also gave an inhibition in vivo at 50 mg/kg [4] of 61.6% and an inhibition in vivo at 50 mg/kg [5] of 67.6%.

In the case of `N#Cc1ccc(-n2nc(C(F)(F)F)cc2-c2ccc(Cl)cc2)cc1`, the inhibition in vivo at 50 mg/kg [1] is reported as 76.5%, the inhibition in vivo at 50 mg/kg [2] is reported as 26.3% and the inhibition [3] is reported as “inactive”. It also gave an inhibition in vivo at 50 mg/kg [4] of 65% and an inhibition in vivo at 50 mg/kg [5] of 67.6%.

In the case of `N#Cc1ccc(-n2nc(C(F)(F)F)cc2-c2ccc(Br)cc2)cc1`, the inhibition in vivo at 50 mg/kg [1] is reported as 88.8%, the inhibition in vivo at 50 mg/kg [2] is reported as 78.8% and the inhibition [3] is reported as 13.4%. It also gave an IC50 [6] of over 30 µM, an inhibition in vivo at 50 mg/kg [4] of 86.4% and an inhibition in vivo at 50 mg/kg [5] of 83.8%.

`COc1ccc2c(c1)c(CC(=O)O)c(C)n2C(=O)c1ccc(Cl)cc1` [INDOMETHACIN] showed an inhibition in vivo at 50 mg/kg [7] of 90.2%, an inhibition in vivo at 50 mg/kg [8] of 96% and an inhibition in vivo at 50 mg/kg [9] of 85%. The inhibition in vivo at 50 mg/kg [10] was 90.3%.

In the case of `Cc1ccc(-c2cc(C(F)(F)F)nn2-c2ccc(C#N)cc2)cc1`, the inhibition in vivo at 50 mg/kg [1] is reported as 87.2%, the inhibition in vivo at 50 mg/kg [2] is reported as 65.7% and the inhibition [3] is reported as “inactive”. The inhibition in vivo at 50 mg/kg [4] was 80.2% and the inhibition in vivo at 50 mg/kg [5] was 82.7%.

`NC(=S)c1ccc(-n2nc(C(F)(F)F)cc2-c2ccc3ccccc3c2)cc1` was tested, and the inhibition in vivo at 50 mg/kg [1] was 72.9%, the inhibition in vivo at 50 mg/kg [2] was 92.9% and the inhibition in vivo at 50 mg/kg [4] was 46%. It also gave an inhibition in vivo at 50 mg/kg [5] of 53.2%.

`NC(=S)c1ccc(-n2nc(C(F)(F)F)cc2-c2ccc(F)cc2)cc1` was tested, and the inhibition in vivo at 50 mg/kg [1] was 85.4%, the inhibition in vivo at 50 mg/kg [2] was 74.8% and the inhibition [3] was “inactive”. It also gave an IC50 [6] of over 30 µM, an inhibition in vivo at 50 mg/kg [4] of 82.8% and an inhibition in vivo at 50 mg/kg [5] of 71.7%.

Work on `NC(=S)c1ccc(-n2nc(C(F)(F)F)cc2-c2cccs2)cc1` yielded an inhibition in vivo at 50 mg/kg [1] of 73.4%, an inhibition in vivo at 50 mg/kg [2] of 85.9% and an inhibition [3] of 39.8%. The inhibition in vivo at 50 mg/kg [4] was 61.5% and the inhibition in vivo at 50 mg/kg [5] was 57.2%.

With `NC(=S)c1ccc(-n2nc(C(F)(F)F)cc2-c2ccc(Cl)cc2)cc1` the inhibition in vivo at 50 mg/kg [1] was 77.4%, the inhibition in vivo at 50 mg/kg [2] was 89.9% and the inhibition [3] was 86.9%. For the same molecule, the IC50 [6] was 1.11 µM, the inhibition in vivo at 50 mg/kg [4] was 61.5% and the inhibition in vivo at 50 mg/kg [5] was 63%.
